Source: ChEMBL document CHEMBL4321877, “Development of Novel N-hydroxypyridone Derivatives as Potential Anti-Ischemic Stroke Agents” (J Med Chem, 2020)
Values after ≈ are worked out from the molar mass of the structure shown. Active and inactive are the calls of the source. The calls are words filed in the database; no cut-off is given here.

Key:
SH-SY5Y [1] = assay: Neuroprotective activity against oxygen-glucose deprivation-induced toxicity in human SH-SY5Y cells assessed as cell viability at 1 uM preincubated for 2 hrs followed by OGD-challenge and measured after 24 hrs by MTT assay (reference value: 54.92 +/- 2.12%); format: functional; details: read-out: Activity
SH-SY5Y [2] = assay: Neuroprotective activity against oxygen-glucose deprivation-induced toxicity in human SH-SY5Y cells assessed as cell viability at 10 uM preincubated for 2 hrs followed by OGD-challenge and measured after 24 hrs by MTT assay (reference value: 54.92 +/- 2.12%); format: functional; details: read-out: Activity
SH-SY5Y [3] = assay: Cytotoxicity against human SH-SY5Y cells assessed as reduction in cell viability at 10 uM measured after 24 hrs by MTT assay; format: cell-based
How it was run: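 SH-SY5Y cells (1:1 MEM/F12, 10% FBS) seeded 3 × 10^4 cells/well, grown 24 h, then exposed without insult for 24 h to 1.56–100 µM or to 1 and 10 µM (DMSO stock diluted in medium). MTT read at 490 nm; viability as % of untreated control.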

[4] = Solubility of the compound in […] incubated for 24 hrs by HPLC analysis; format: physicochemical
[5] = Permeability of the compound incubated for 10 hrs by PAMPA; format: ADME; details: read-out: permeability
[6] = Antioxidant activity assessed as trolox equivalent of AAPH radical scavenging activity measured every min for 180 mins by ORAC-FL assay; format: functional
SH-SY5Y [7] = assay: Neuroprotective activity against oxygen-glucose deprivation-induced toxicity in human SH-SY5Y cells assessed as cell viability at 1 uM preincubated for 2 hrs followed by OGD-challenge and measured after 24 hrs by MTT assay (reference value: 54.23 +/- 4.48%); format: functional; details: read-out: Activity
SH-SY5Y [8] = assay: Neuroprotective activity against oxygen-glucose deprivation-induced toxicity in human SH-SY5Y cells assessed as cell viability at 4 uM added immediately before OGD-challenge and measured after 24 hrs by MTT assay (reference value: 54.23 +/- 4.48%)
[9] = Metal chelating activity of the compound assessed as formation of ferric-compound complex at 60 uM after 15 mins using ammonium iron citrate solution by UV-vis spectrophotometric method
SH-SY5Y [10] = assay: Neuroprotective activity against oxygen-glucose deprivation-induced toxicity in human SH-SY5Y cells assessed as cell viability at 10 uM preincubated for 2 hrs followed by OGD-challenge and measured after 24 hrs by MTT assay (reference value: 49.91%); format: functional; details: read-out: Activity
SH-SY5Y [11] = assay: Neuroprotective activity against oxygen-glucose deprivation-induced toxicity in human SH-SY5Y cells assessed as cell viability at 1 uM preincubated for 2 hrs followed by OGD-challenge and measured after 24 hrs by MTT assay (reference value: 49.91%); format: functional; details: read-out: Activity
[12] = Metal chelating activity of the compound assessed as formation of ferric-compound complex at 60 uM after 15 mins using FeSO4 solution by UV-vis spectrophotometric method
[13] = Metal chelating activity of the compound assessed as formation of ferric-compound complex at 60 uM after 15 mins using FeCl3 solution by UV-vis spectrophotometric method
[14] = Metal chelating activity of the compound assessed as formation of ferric-compound complex by measuring change in color at 60 uM after 15 mins using FeSO4 solution by UV-vis spectrophotometric method
Rattus norvegicus = assay: Neuroprotective activity in Sprague-Dawley rat model of middle cerebral artery occlusion-induced ischemia-reperfusion injury assessed as reduction in disease severity score at 3 mg/kg, iv measured 24 hrs post-reperfusion; format: functional, organism-based
How it was run: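 Male Sprague-Dawley rats anesthetized with chloral hydrate (400 mg/kg i.p.); left MCA occluded by intraluminal nylon suture for 2 h, then withdrawn. Compound in 0.9% saline given by tail vein immediately after reperfusion; body temperature held at 37.0 ± 0.5 °C. mNSS scored 24 h later; n = 15–18, mean ± SEM.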

[15] = Metal chelating activity of the compound assessed as formation of ferric-compound complex at 60 uM after 15 mins using ammonium iron citrate solution by UV-vis spectrophotometric method
[16] = Metal chelating activity of the compound assessed as formation of ferrous-compound complex at 60 uM after 15 mins using ammonium iron(II) sulfate solution by UV-vis spectrophotometric method
[17] = Metal chelating activity of the compound assessed as formation of ferric-compound complex by measuring change in color at 60 uM after 15 mins using ammonium iron citrate solution by UV-vis spectrophotometric method
HT-22 = assay: Neuroprotective activity against glutamate-induced cell death in mouse HT22 cells assessed as increase in cell viability up to 4 uM preincubated for 2 hrs followed by glutamate-challenge and measured after 24 hrs by MTT assay; format: functional, cell-based
How it was run: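 HT22 mouse hippocampal cells (DMEM, 10% FBS) seeded 5×10^4 cells/ml and grown 12 h. Compound added for 2 h, then 10 mM L-glutamic acid hydrochloride for 24 h. Viability by MTT at 490 nm as % of control; mean ± SD, n = 3.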

SH-SY5Y [18] = assay: Neuroprotective activity against oxygen-glucose deprivation-induced toxicity in human SH-SY5Y cells assessed as cell viability at 2 uM preincubated for 2 hrs followed by OGD-challenge and measured after 24 hrs by MTT assay (reference value: 54.92 +/- 2.12%); format: functional; details: read-out: Activity
SH-SY5Y [19] = assay: Neuroprotective activity against oxygen-glucose deprivation-induced toxicity in human SH-SY5Y cells assessed as cell viability at 4 uM preincubated for 2 hrs followed by OGD-challenge and measured after 24 hrs by MTT assay (reference value: 54.92 +/- 2.12%); format: functional; details: read-out: Activity
SH-SY5Y [20] = assay: Neuroprotective activity against oxygen-glucose deprivation-induced toxicity in human SH-SY5Y cells assessed as increase in cell viability preincubated for 2 hrs followed by OGD-challenge and measured after 24 hrs by MTT assay; format: functional, cell-based

Row | Compound | viability at 1 µM (SH-SY5Y [1]) | viability at 10 µM (SH-SY5Y [2]) | other results
1 | CCCCCCCCCc1cc(C)cc(=O)n1O | 53% | 42.5% | 
2 | Cc1cc(C2CCC2)n(O)c(=O)c1 | 46% | 71.2% | 
3 | C#CCNCc1c(C)cc(C2CCCCC2)n(O)c1=O | 63.6% | 61.6% | 
4 | Cc1cc(CC(C)C)n(O)c(=O)c1 | 47.7% | 73.3% | 
5 | Cc1cc(C2CCCCC2)n(O)c(=O)c1 [CICLOPIROX] | 70.1% | 69.8% | Activity (SH-SY5Y [3]): Toxic; solubility at 24 h [4]: 1430 µg/mL (≈ 6.9 mM); Papp at 10 h [5]: 8.17 ×10⁻⁶ cm/s
6 | Cc1cc(=O)n(O)c(C2CCCCC2)c1Br | 81% | 63.2% | Activity [6]: inactive; Papp at 10 h [5]: 3.97 ×10⁻⁶ cm/s
7 | Cc1cc(C2CCCCC2)n(OCC(=O)O)c(=O)c1 | 56% | 55.9% | 
8 | CCCc1cc(C)cc(=O)n1O | 47% | 64% | 
9 | CCCCCCCNCc1c(C)cc(C2CCCCC2)n(O)c1=O |  |  | viability at 1 µM (SH-SY5Y [7]): 60%; viability at 4 µM (SH-SY5Y [8]): 87.2%
10 | CCOn1c(C2CCCCC2)cc(C)cc1=O |  |  | Activity [9]: inactive; viability at 10 µM (SH-SY5Y [10]): 43.9%; viability at 1 µM (SH-SY5Y [11]): 46.3%; Activity [12]: inactive
11 | Cc1cc(Cc2ccccc2)n(O)c(=O)c1 | 46.5% | 76.8% | 
12 | CCCCCc1cc(C)cc(=O)n1O | 63.5% | 62% | 
13 | CCCNCc1c(C)cc(C2CCCCC2)n(O)c1=O | 61% | 68% | 
14 | CNCc1c(C)cc(C2CCCCC2)n(O)c1=O | 60.9% | 67.5% | 
15 | Cc1cc(C2CCCCC2)n(O)c(=O)c1CNC(C)C | 61% | 65.2% | 
16 | Cc1cc(C2CCCCC2)n(O)c(=O)c1CNc1ccccc1 | 56.8% | 75.5% | 

Row | Compound | viability at 1 µM (SH-SY5Y [1]) | viability at 10 µM (SH-SY5Y [2]) | other results
17 | O=c1cccc(C2CCCCC2)n1O | 51.8% | 76.6% | 
18 | Cc1cc(C2CCCCC2)n(O)c(=O)c1Br | 62.9% | 59.9% | 
19 | Cc1cc(C)n(O)c(=O)c1 [METIPIROX] | 55.8% | 18.3% | 
20 | Cc1cc(C2CCCCC2)n(O)c(=O)c1 |  |  | Activity [9]: Active; Activity [13]: Active; Activity [14]: Active; Activity (Rattus norvegicus): Active; Activity [15]: Active; Activity [12]: Active; Activity [16]: Active; Activity [17]: Active; Activity (umolequiv/umol) [6]: 0.52; Activity (HT-22): Active
21 | Cc1cc(C2CCCCC2)n(O)c(=O)c1I | 76.3% | 55.1% | viability at 2 µM (SH-SY5Y [18]): > 80%; Activity (umolequiv/umol) [6]: 0.2; Papp at 10 h [5]: 7.65 ×10⁻⁶ cm/s
22 | Cc1cc([C@H]2C[C@H]3CC[C@@H]2C3)n(O)c(=O)c1 | 70.6% | 64.5% | viability at 4 µM (SH-SY5Y [19]): > 80%; Activity [9]: Active; Activity [13]: Active; viability at 2 µM (SH-SY5Y [18]): > 80%; Activity [14]: Active; Activity [15]: Active; Activity (SH-SY5Y [3]): Toxic; solubility at 24 h [4]: 1220 µg/mL (≈ 5.56 mM); Activity [12]: Active; Activity [16]: Active; Activity [17]: Active; Activity (umolequiv/umol) [6]: 1.13; Papp at 10 h [5]: 7.5 ×10⁻⁶ cm/s
23 | CCCCCCCc1cc(C)cc(=O)n1O | 71.7% | 58.5% | Activity (SH-SY5Y [20]): inactive
24 | Cc1cc(C2CCCCCC2)n(O)c(=O)c1 | 71% | 38.4% | viability at 2 µM (SH-SY5Y [18]): > 80%; Activity (SH-SY5Y [3]): Toxic; Activity [6]: inactive; Papp at 10 h [5]: 4.42 ×10⁻⁶ cm/s
25 | Cc1cc(C2CCCCC2)n(O)c(=O)c1CNC1CCCC1 | 67% | 61.9% | Activity (SH-SY5Y [3]): Toxic; Activity [6]: inactive; Papp at 10 h [5]: 3.89 ×10⁻⁶ cm/s
26 | O=c1c2ccccc2cc(C2CCCCC2)n1O | 78.5% | 61.6% | Activity [6]: inactive; Papp at 10 h [5]: 4.43 ×10⁻⁶ cm/s
27 | Cc1cc(C2CCCC2)n(O)c(=O)c1 | 52.4% | 70.7% | 
28 | CCc1cc(C2CCCCC2)n(O)c(=O)c1 | 69.8% | 67.3% | Activity [6]: inactive; Papp at 10 h [5]: 4.53 ×10⁻⁶ cm/s
29 | Cc1cc(C2CCCCC2)n(O)c(=O)c1Cl | 63.4% | 57.1% | 
30 | Cc1cc(C2CCCCC2)n(O)c(=O)c1C=O | 54.8% | 56.5% | 
31 | COC(=O)COn1c(C2CCCCC2)cc(C)cc1=O | 49.9% | 56.4% | 
32 | Cc1cc(C2CC2)n(O)c(=O)c1 | 58.8% | 62.8% | 
